Screens from PubChem BioAssay.
Rtt109 Vps75: inhibitors of Candida albicans Rtt109/Vps75 histone acetyltransferase | AID 540336 | 330,000 compounds, 0.16% hits | Q5AAJ8 | purified Rtt109/Vps75, ThioGlo CoA-SH fluorescence, 4 h | inhibition, % at 34.9 µM;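 active means inhibition of at least 50% in every replicate; inconclusive means best replicate reaches 50% inhibition but some replicates fall short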
Target sequence (Q5AAJ8 whole entry, looked up): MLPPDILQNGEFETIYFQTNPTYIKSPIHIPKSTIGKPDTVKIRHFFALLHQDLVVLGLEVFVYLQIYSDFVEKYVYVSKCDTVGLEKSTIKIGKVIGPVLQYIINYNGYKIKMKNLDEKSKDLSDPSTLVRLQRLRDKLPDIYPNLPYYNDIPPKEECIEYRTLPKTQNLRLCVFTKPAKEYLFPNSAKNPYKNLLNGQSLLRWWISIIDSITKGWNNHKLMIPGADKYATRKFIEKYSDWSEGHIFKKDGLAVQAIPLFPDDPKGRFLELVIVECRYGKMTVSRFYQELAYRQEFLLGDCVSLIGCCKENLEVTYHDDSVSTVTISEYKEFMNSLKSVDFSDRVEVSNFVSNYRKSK
GASC-1 inh: inhibitors of human GASC-1 (JMJD2C) demethylase. Q9H3R0. GST-JMJD2C(1-420) H3K9me3 demethylation, DELFIA europium. inhibition, % at 2.35 µM. 330,000 compounds, 0.069% hits. AID 2099;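 active means more than half of a compound's replicate wells show inhibition beyond 50%, single wells judged on their own value; inconclusive means some, but no more than half, of replicates pass 50% inhibition; inactive means no replicate passes 50% inhibition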;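 further: signal counts dimethyl H3K9 product captured on neutravidin plate; 0% = median of DMSO wells and 100% = 0.3 times that DMSO median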
T cell modulator: modulates CD8 T cell binding to vesicles | 2C CD8+ T cell-vesicle binding, flow cytometry; stronger effect = lower value | response (vesicle binding), % at 7 µM | 330,000 compounds, 0.068% hits;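 active means response, share of CD8 T cells binding vesicles, and their 90th percentile fluorescence all below set limits, cut at about 80% in these data, passing the limit was not always enough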;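 further: values below 100% mean blocked vesicle binding to the CD8+ T cells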
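incubation = binding step 1.5 h, 37 °C, antibody labelling 20 min, ice | test system = 2C mouse CD8+ T cells | read-out basis = percent CD8+ FL2 mean versus row control | controls = Peptide-free naked vesicles (low) and QL9 vesicles with 0.7% DMSO vehicle (high) | detection = flow cytometry of vesicle-bound cells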
NR3A LBD binder: NR3A (human) ligand-binding domain modulation; AID 1259313; NR3A LBD differential scanning fluorimetry, Tm shift; 0% = protein alone, 100% = glycine-bound protein; Tm shift relative to glycine control, % at 25 µM; 340,000 compounds, 2.5% hits;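 active means melting temperature shift of at least 10% of the positive control shift, at one fixed dose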
* hit, by the source's call; i = inactive; ? = inconclusive; · = no result given. In the library only some 2.8% were active in any assay of this set; here they are far more common.

SMILES | Rtt109 Vps75 | GASC-1 inh | T cell modulator | NR3A LBD binder
CCOc1ccc2nc(NS(=O)(=O)c3ccc4c(c3)n(C)c(=O)n4C)sc2c1 | 1 | 8 | 276 | 29*
O=C(OCc1c(-c2ccccc2)ncc2ccccc12)c1ccc(F)cc1 | -11 | -6 | 184 | 14*
NS(=O)(=O)c1ccc(CCNCC(=O)NCc2ccccc2Cl)cc1 | -6 | -23 | 191 | 0
O=C1N=c2ccccc2=C1c1sc(Nc2ccc(O)cc2)nc1O | 3 | · | · | 13*
CC(C)(C)c1cc(C(=O)N/N=C/c2ccncc2)n[nH]1 | -4 | 6 | i | 468*
COc1ccc(S(=O)(=O)N2CCCCC2)cc1NC(=O)Cn1c(=O)cnc2ccccc21 | 20 | 0 | 331 | 12*
CC1(C)C2CCC1(C)C(OC(=O)CC(=O)O)C2 (stereo not given) | · | -1 | 367 | 10*
COc1ccccc1NC(=O)Nc1nc(CC(=O)Nc2cc(F)ccc2F)cs1 | 13 | ? | 241 | 21*
COc1cc(OC)cc(C(=O)Nc2nnc(NC(=S)Nc3ccccc3)s2)c1 | -5 | 29 | 233 | 26*
CCC(=O)c1ccc(OCC(=O)OCC(=O)c2cc(C)n(C)c2C)cc1 | 0 | 1 | 276 | 13*
O=C(NCCc1c[nH]c2ccccc12)c1ccc([N+](=O)[O-])cc1 | 4 | -5 | 277 | 25*
Cc1ccc(Nc2nnc(SCC(=O)N(C)C3CCS(=O)(=O)C3)s2)cc1 (stereo not given) | 11 | 32 | 201 | -1
O=C(NC(Cc1c[nH]c2ccccc12)c1nnc2n1CCCCC2)c1ccccc1Cl (stereo not given) | -4 | -4 | 306 | 11*
O=C(N/N=C/c1c[nH]c2ccccc12)c1[nH]c2ccc(Br)cc2c1-c1ccccc1 | 4 | 7 | · | 27*
CN1C(C(=O)NCc2ccco2)CC2Cn3c(nc4cc5ccccc5cc43)C21 (stereo not given) | 1 | -5 | 215 | 10*
COCCNC(=O)c1cccc(OC2CCN(Cc3ccc(Cl)c(F)c3)CC2)c1 | -1 | -4 | 187 | 1
COC(=O)c1cc(NC(=S)NCc2ccc(Cl)cc2)cc(C(=O)OC)c1 | 3 | 1 | 190 | 25*
O=C(N/N=C/c1ccc([N+](=O)[O-])cc1)c1ccccc1OCc1ccccc1 | 6 | 1 | 222 | -11
O=C(NCc1ccccc1)C(=O)NCC1OCCN1C(=O)c1cccs1 (stereo not given) | -1 | -7 | 372 | 0
C[C@H]1CN([C@@H](C)CO)C(=O)c2cccc(NC(=O)Nc3ccc(C(F)(F)F)cc3)c2O[C@@H]1CN(C)S(=O)(=O)c1ccccc1 | 3 | · | 243 | 13*
Cc1ccc(NNC(=O)C(O)(c2cccc(C(F)(F)F)c2)c2cccc(C(F)(F)F)c2)cc1 | -1 | 5 | 248 | 26*
Cc1c(C(=O)N2CCOCC2)sc(NC(=O)C(C)C)c1C#N | 3 | 4 | 417 | -2
O=C(N/N=C/c1[nH]c2ccccc2c1Cl)c1cccc(Br)c1 | · | -10 | 572 | 12*
Cc1cc(NCCN2CCOCC2)n2nc(C)c(-c3ccccc3)c2n1 | 4 | -12 | 311 | -3
Cc1ccc(NC(=O)CSCC(=O)OCc2cc(=O)oc3cc(O)ccc23)c(C)c1 | -124 | -3 | 345 | ·
SMILES | Rtt109 Vps75 | GASC-1 inh | T cell modulator | NR3A LBD binder
CCOc1ccc(NC(=O)Cc2ccc(S(=O)(=O)N3CCCCC3)cc2)cc1OCC | -1 | -6 | 252 | -10
CC(C)(C)C(=O)CN1CCN(S(=O)(=O)c2ccc(F)cc2)CC1 | -16 | 14 | 89 | 12*
c1ccc(-c2nnc(-c3ccccc3)c(-c3c[nH]c4ccccc34)n2)cc1 | 3 | 23 | 283 | 15*
CC(=O)NC(NC(=S)Nc1ccc(N=Nc2ccccc2)cc1)C(Cl)(Cl)Cl (stereo not given) | -7 | -1 | i | 13*
COc1ccccc1NC(=O)Nc1nc(CC(=O)Nc2ccc(F)cc2)cs1 | -1 | -2 | 143 | 33*
COc1ccc(/C=C(/NC(=O)c2ccco2)C(=O)N2CCCCCC2)cc1OC | -4 | 0 | 327 | 0
COc1cc(CNCc2ccncc2)cc(OC)c1OC | -2 | 1 | 350 | -1
O=C1CCC(C(=O)OCC(=O)Nc2ccc(Cl)cc2C(F)(F)F)=NN1 | -17 | 18 | 257 | 1
O=[N+]([O-])c1ccc(/C=C/C2=NN(c3ccccc3)C(c3ccco3)C2)o1 (stereo not given) | 20 | -35 | · | 199*
CCC(CO)[n+]1c(C)cc(/C=C2\Sc3ccccc3N2Cc2ccccc2)cc1C (stereo not given) | · | 0 | i | -1
Cc1ccc(-c2c(C(=O)N/N=C/c3c[nH]c4ccccc34)nnn2-c2nonc2N)cc1 | 13 | -4 | 483 | 26*
O=C(NCCCNC(=O)c1cc(Cl)ccc1Cl)c1ccco1 | 22 | 4 | 189 | 1
COc1cccc(NC(=O)Nc2nc(-c3ccc(OC)c(OC)c3)cs2)c1 | 14 | -17 | 261 | 23*
COc1ccc(C(=O)NNC(=O)c2ccncc2)cc1 | 65* | -7 | 179 | -3
CC(=O)c1cccc(Nc2nc(-c3ccccc3)cs2)c1 | 14 | 17 | 219 | 32*
Cc1c(Cl)cccc1NC(=O)c1cc(-c2ccccc2O)n[nH]1 | 6 | 11 | 219 | 9
Cc1ccc(N=Nc2c(N)nn3c(C)cc(C)nc23)cc1 | 0 | -2 | 152 | 3
Cc1noc(NS(=O)(=O)c2ccc(NC(=O)CCN3C(=O)c4ccccc4C3=O)cc2)c1C | 6 | -10 | 224 | 14*
COc1ccc(NC(=O)Nc2cc(C)ccc2OC)cc1 | 2 | 2 | 282 | -23
Cc1ccc2nc(SC(C(=O)Nc3ccc(F)cc3)c3ccccc3)[nH]c2c1 (stereo not given) | -3 | -4 | 315 | 16*
Cn1cc(/C=C2\SC(=S)N(NC(=O)c3ccccc3Cl)C2=O)c2ccccc21 | -8 | 4 | 293 | 12*
CCCCN1C(N)=NC[C@@H]1CCCCN | 7 | -8 | 314 | 0
N#C/C(=C\c1ccc(N2CCCCC2)c([N+](=O)[O-])c1)c1nn(-c2ccccc2)c(N)c1C#N | 7 | 5 | 206 | -3
Cc1onc(-c2ccc(Cl)cc2)c1-c1ccnc(SCC(=O)Nc2cc(Cl)cc(Cl)c2)n1 | 5 | 8 | 309 | 0
Cc1ccc(Cn2c(CCC(=O)O)nc3ncccc3c2=O)cc1 | -6 | 3 | 138 | 0
CCOC(=O)/C(=N\O)C1=NC(C)(C)Cc2ccccc21 | 23 | 7 | 423 | -21
O=C(O)C1OC(C(=O)O)C(C(=O)O)C1C(=O)O (stereo not given) | -3 | · | · | -1
O=C(Nc1cccc(-c2csc(Nc3ccccc3)n2)c1)c1ccccc1 | -1 | -3 | i | 11*
